According to ChEMBL document CHEMBL3352507, “Preparation and antimalarial activity of a novel class of carbohydrate-derived, fused thiochromans” (Eur J Med Chem, 2014):

Key:
Plasmodium falciparum [1] = assay: Antimalarial activity against Plasmodium falciparum 3D7 after 48 hrs by parasite lactate dehydrogenase assay; type: functional, organism-based; conditions: 3D7, 48 h
How it was run: (§1)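 Parasite survival read by parasite lactate dehydrogenase (pLDH) assay. Single-concentration prescreen at […]; compounds with 0–15% survival were taken to dose–response. Ten three-fold serial dilutions in triplicate, incubated 48 h in a gassed airtight box, developed with NBT/PES. IC50 from sigmoidal curve of % survival relative to control against log concentration.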

Plasmodium falciparum [2] = assay: Antimalarial activity against Plasmodium falciparum FCR3 after 48 hrs by parasite lactate dehydrogenase assay; type: functional, organism-based; conditions: FCR3, 48 h; how it was run: as §1
[3] = Cytotoxicity against human WI38 cells assessed as cell viability at 100 uM after 48 hrs by SRB assay; type: cell-based, WI-38; conditions: read-out: Activity
How it was run: (§2)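 WI-38 fibroblasts (passages 21–50) were seeded at 10 000 cells/well for 24 h, then exposed for 48 h to compound dissolved in DMSO and diluted in medium. Viable cells were fixed with cold 50% trichloroacetic acid and stained with sulforhodamine B. Bound dye was extracted with 10 mM Tris base and read at 540 nm. Viability relative to drug-free cells.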

[4] = Cytotoxicity against human WI38 cells assessed as cell viability at 10 uM after 48 hrs by SRB assay; type: cell-based, WI-38; conditions: read-out: Activity; how it was run: as §2
[5] = Cytotoxicity against human WI38 cells assessed as cell viability at 0.01 uM after 48 hrs by SRB assay; type: cell-based, WI-38; conditions: read-out: Activity; how it was run: as §2
[6] = Cytotoxicity against human WI38 cells assessed as cell viability at 0.1 uM after 48 hrs by SRB assay; type: cell-based, WI-38; conditions: read-out: Activity; how it was run: as §2
[7] = Cytotoxicity against human WI38 cells after 48 hrs by SRB assay; type: cell-based; conditions: WI-38, 48 h
How it was run: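 WI-38 human fetal lung fibroblasts (passages 21–50) in EMEM with 10% FBS, 2 mM L-glutamine and gentamicin, at 37 °C and 5% CO2. Seeded at 10 000 cells/well, grown 24 h, then given compound in DMSO diluted in medium to 5 concentrations for 48 h. Cells were fixed with cold 50% TCA and stained with SRB, and dye was read at 540 nm. IC50 by non-linear regression against untreated controls.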

[8] = Cytotoxicity against human WI38 cells assessed as cell viability at 1 uM after 48 hrs by SRB assay; type: cell-based, WI-38; conditions: read-out: Activity; how it was run: as §2

| SMILES | IC50 (Plasmodium falciparum [1]) [µM] | IC50 (Plasmodium falciparum [2]) [µM] | viability at 48 h, 100 µM [3] [%] | viability at 48 h, 10 µM [4] [%] | viability at 48 h, 0.01 µM [5] [%] | viability at 48 h, 0.1 µM [6] [%] | IC50 [7] [µM] | viability at 48 h, 1 µM [8] [%] |
| --- | --- | --- | --- | --- | --- | --- | --- | --- |
| O=S1(=O)C[C@@H]2[C@@H](OCc3ccccc3)[C@H](OCc3ccccc3)[C@@H](COCc3ccccc3)O[C@H]2c2c1ccc1ccccc21 | > 100 | > 100 |  |  |  |  |  |  |
| COc1ccc2c(c1)[C@H]1O[C@H](COCc3ccccc3)[C@@H](OCc3ccccc3)[C@H](OCc3ccccc3)[C@H]1C[S@+]2[O-] | 2.75 | 2.62 | 79.9 | 95.8 | 99.8 | 100 | > 100 | 97.4 |
| Cc1ccc2c(c1)[C@@H]1O[C@H](COCc3ccccc3)[C@@H](OCc3ccccc3)[C@H](OCc3ccccc3)[C@H]1CS2(=O)=O | 2.34 | 1.69 |  |  |  |  | > 100 |  |
| [O-][S@@+]1C[C@@H]2[C@@H](OCc3ccccc3)[C@H](OCc3ccccc3)[C@@H](COCc3ccccc3)O[C@@H]2c2c1ccc1ccccc21 | 3.55 | 0.52 | 89 | 93.7 | 96 | 92.5 | > 100 | 96 |
| CC(C)(C)c1ccc2c(c1)[C@H]1O[C@H](COCc3ccccc3)[C@@H](OCc3ccccc3)[C@H](OCc3ccccc3)[C@H]1C[S@@+]2[O-] | 1.33 | 0.33 | 60.2 | 86.9 | 100 | 98.8 | > 100 | 97.1 |
| COc1ccc2c(c1)[C@@H]1O[C@H](COCc3ccccc3)[C@@H](OCc3ccccc3)[C@H](OCc3ccccc3)[C@H]1CS2(=O)=O | 2.5 | 1.95 |  |  |  |  | > 100 |  |
| CC(C)(C)c1ccc2c(c1)[C@H]1O[C@H](CO)[C@@H](O)[C@H](O)[C@H]1CS2 | > 100 | > 100 |  |  |  |  |  |  |
| COc1ccc2c(c1)[C@H]1O[C@H](COCc3ccccc3)[C@@H](OCc3ccccc3)[C@H](OCc3ccccc3)[C@H]1CS2(=O)=O | 1.8 | 1.7 |  |  |  |  | > 100 |  |
| O=S1(=O)C[C@@H]2[C@@H](OCc3ccccc3)[C@H](OCc3ccccc3)[C@@H](COCc3ccccc3)O[C@H]2c2ccccc21 | 4.14 | 3.21 |  |  |  |  | > 100 |  |
| CC(C)(C)c1ccc2c(c1)[C@H]1O[C@H](COCc3ccccc3)[C@@H](OCc3ccccc3)[C@H](OCc3ccccc3)[C@H]1CS2 | > 100 | > 100 |  |  |  |  |  |  |
| Cc1ccc2c(c1)[C@H]1O[C@H](COCc3ccccc3)[C@@H](OCc3ccccc3)[C@H](OCc3ccccc3)[C@H]1CS2 | > 100 | 3.37 | 72.8 | 90 | 97 | 96.3 | > 100 | 97 |
| O=S1(=O)C[C@@H]2[C@@H](OCc3ccccc3)[C@H](OCc3ccccc3)[C@@H](COCc3ccccc3)O[C@@H]2c2c1ccc1ccccc21 | 2.09 | 3.83 |  |  |  |  | > 100 |  |
| Cc1cccc2c1S(=O)(=O)C[C@@H]1[C@@H](OCc3ccccc3)[C@H](OCc3ccccc3)[C@@H](COCc3ccccc3)O[C@@H]21 | 3.4 | 2.14 |  |  |  |  | > 100 |  |
| CC(C)(C)c1ccc2c(c1)[C@H]1O[C@H](COCc3ccccc3)[C@@H](OCc3ccccc3)[C@H](OCc3ccccc3)[C@H]1C[S@+]2[O-] | 0.3 | 0.33 | 55.9 | 92.8 | 102 | 102 | > 100 | 100 |
| COc1ccc2c(c1)[C@H]1O[C@H](COCc3ccccc3)[C@@H](OCc3ccccc3)[C@H](OCc3ccccc3)[C@H]1CS2 | > 100 | 1.73 | 61 | 90.8 | 97 | 95.8 | > 100 | 93.8 |
| Cc1ccc2c(c1)[C@H]1O[C@H](COCc3ccccc3)[C@@H](OCc3ccccc3)[C@H](OCc3ccccc3)[C@H]1CS2(=O)=O | 2.32 | 1.93 | 68.5 | 91.7 | 99.5 | 95.7 | > 100 | 94.6 |
| c1ccc(COC[C@H]2O[C@@H]3c4c(ccc5ccccc45)SC[C@@H]3[C@@H](OCc3ccccc3)[C@@H]2OCc2ccccc2)cc1 | > 100 | 7.11 |  |  |  |  | > 100 |  |
| [O-][S@@+]1C[C@@H]2[C@@H](OCc3ccccc3)[C@H](OCc3ccccc3)[C@@H](COCc3ccccc3)O[C@@H]2c2ccccc21 | > 100 | 10.3 |  |  |  |  | > 100 |  |
| CC(C)(C)c1ccc2c(c1)[C@@H]1O[C@H](COCc3ccccc3)[C@@H](OCc3ccccc3)[C@H](OCc3ccccc3)[C@H]1CS2(=O)=O | > 100 | 0.7 |  |  |  |  | > 100 |  |
| Cc1ccc2c(c1)[C@H]1O[C@H](COCc3ccccc3)[C@@H](OCc3ccccc3)[C@H](OCc3ccccc3)[C@H]1C[S@+]2[O-] | > 100 | 4.11 | 69.7 | 95.9 | 103 | 101 | > 100 | 99.1 |
| Cc1ccc2c(c1)[C@H]1O[C@H](COCc3ccccc3)[C@@H](OCc3ccccc3)[C@H](OCc3ccccc3)[C@H]1C[S@@+]2[O-] | 2.57 | 2.91 | 70.3 | 92.6 | 101 | 101 | > 100 | 100 |
| CC(=O)OC[C@H]1O[C@@H]2c3cc(C(C)(C)C)ccc3SC[C@@H]2[C@@H](OC(C)=O)[C@@H]1OC(C)=O | > 100 | > 100 |  |  |  |  |  |  |
| c1ccc(COC[C@H]2O[C@@H]3c4ccccc4SC[C@@H]3[C@@H](OCc3ccccc3)[C@@H]2OCc2ccccc2)cc1 | 3.46 | 2.05 | 58.1 | 85 | 100 | 98.6 | > 100 | 97.6 |
| CC(C)(C)c1ccc2c(c1)[C@H]1O[C@H](CO)[C@@H](O)[C@H](O)[C@H]1CS2(=O)=O | > 100 | > 100 |  |  |  |  |  |  |
| [O-][S@+]1C[C@@H]2[C@@H](OCc3ccccc3)[C@H](OCc3ccccc3)[C@@H](COCc3ccccc3)O[C@@H]2c2ccccc21 | > 100 | > 100 |  |  |  |  |  |  |
| CC(=O)OC[C@H]1O[C@@H]2c3cc(C(C)(C)C)ccc3S(=O)(=O)C[C@@H]2[C@@H](OC(C)=O)[C@@H]1OC(C)=O | > 100 | > 100 |  |  |  |  |  |  |
| Cc1cccc2c1S(=O)(=O)C[C@@H]1[C@@H](OCc3ccccc3)[C@H](OCc3ccccc3)[C@@H](COCc3ccccc3)O[C@H]21 | 2.34 | 1.62 |  |  |  |  | > 100 |  |
